# Only some compounds are listed: those with a hit (about 3% of all), similar ones and a draw of the others.
# S1P1 ag pot = S1P1 agonists and agonism potentiators, primary screen, cell-based, primary and confirmation screens, CRE-bla reporter; Sphingosine 1-phosphate receptor 1 (Homo sapiens), P21453; S1P1 CRE-bla cells, forskolin, beta-lactamase FRET, potentiator mode; S1P1 agonist co-added at EC20, 2 nM; 100% = saturating reference agonist, 0% = basal; activation, % at 9.5 µM; actives 0.57% (n = 56,000);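 active means activation above a cutoff set at the mean activation of all tested compounds plus 3 SD, cut at about 54% in these data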;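 further: forskolin at 4 µM as EC80 and the EC20 agonist is SEW2871; 100% = SEW2871 at its EC100 plus forskolin at EC80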
# 5HT1a antag = human 5-HT1a receptor antagonists, primary screen, cell-based, CHO, Ga15 NFAT-bla reporter; 5-hydroxytryptamine receptor 1A (Homo sapiens), P08908; CHO 5-HT1a Ga15 NFAT-bla reporter, antagonist mode; inhibition, % at 10 µM; actives 0.68% (n = 62,000); AID 612, 2007;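 active means inhibition above the mean of all tested compounds plus 3 SD, cut at about 43% in these data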;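 further: receptor stimulated by 5-CT agonist at 100 nM near EC80; beta-lactamase reporter measured by ratiometric fluorescence of a cleavable substrate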
# S1P3 agonist = human S1P3 receptor agonists, primary screen, cell-based, primary and confirmation, NFAT-BLA reporter. AID 373, 2006. S1P3 NFAT-BLA reporter cells, agonism, FRET ratio; relative to 1 µM S1P, basal subtracted. actives 0.1% (n = 60,000). activation, % at 4.5 µM. Sphingosine 1-phosphate receptor 3 (Homo sapiens), Q99500;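 active means activation above the screen-wide mean plus 3 SD, cut at about 4.5% in these data, passing the limit was not always enough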
# Target sequence (Q99500 whole entry, looked up): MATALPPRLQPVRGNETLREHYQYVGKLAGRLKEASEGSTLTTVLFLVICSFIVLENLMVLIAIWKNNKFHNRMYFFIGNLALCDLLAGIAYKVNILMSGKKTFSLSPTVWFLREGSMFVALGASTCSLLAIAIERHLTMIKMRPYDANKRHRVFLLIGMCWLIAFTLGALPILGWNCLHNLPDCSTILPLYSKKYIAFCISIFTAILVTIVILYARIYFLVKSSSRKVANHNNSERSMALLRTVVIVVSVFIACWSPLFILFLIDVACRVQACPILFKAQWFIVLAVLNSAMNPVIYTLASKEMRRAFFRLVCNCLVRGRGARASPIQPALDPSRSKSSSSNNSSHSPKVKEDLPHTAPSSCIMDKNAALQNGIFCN
#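 Benchmarks: high control 1 µM S1P / System: stable CHO line with human S1P3, Gα16, NFAT-BLA reporter / Dosing: single compound concentration, 4.5 µM final / Timing: 4 h compound at 37 °C, 2 h substrate at RT / Measured by: FRET β-lactamase substrate fluorescence, excitation 405 nm, 460/535 nm emission ratio, background-subtracted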
# 5HT1E ag = 5-HT1E receptor agonists, primary screen, cell-based, HTS; CHO 5-HT1E Ga15 NFAT-bla reporter, FRET; 0% DMSO wells, 100% control agonist wells; actives 0.69% (n = 65,000); activation, % at 6 µM; AID 574, 2007;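 active means activation above a set limit, the screen-wide mean activation plus 3 SD, cut at about 8.5% in these data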;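 further: 100% = positive control agonist at 1 µM giving full maximal response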
# HTR1E antagonist = 5-HT1E receptor antagonists, primary screen, cell-based, HTS | 5-hydroxytryptamine receptor 1E (Homo sapiens), P28566 | CHO 5-HT1E Ga15 NFAT-bla reporter, FRET, antagonist | inhibition, % at 6 µM | actives 0.99% (n = 65,000) | AID 571, 2007;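 active means inhibition above a set limit, the mean inhibition across every tested compound plus 3 SD, cut at about 29% in these data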;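 further: signal is the 460 over 535 nm emission ratio of beta-lactamase substrate; 0% = agonist plus DMSO wells and 100% = wells without agonist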
# HTR1A agonist = human 5-HT1a receptor agonists, primary screen, cell-based, CHO, Ga15 NFAT-bla reporter. 5-hydroxytryptamine receptor 1A (Homo sapiens), P08908. CHO 5-HT1a Ga15 NFAT-bla reporter, FRET ratio; 0% basal, 100% maximal reference agonist. activation, % at 10 µM. actives 0.56% (n = 65,000). AID 567, 2006;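 active means activation above the screen-wide mean activation plus 3 SD, cut at about 19% in these data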;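 further: 0% = DMSO wells and 100% = 5-CT at EC100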
# Active calls of the source: *; . = not tested or not shown.
SMILES,S1P1 ag pot,5HT1a antag,S1P3 agonist,5HT1E ag,HTR1E antagonist,HTR1A agonist
c1ccc(-c2nc3nonc3nc2-c2ccccc2)cc1,4,33,6.1*,-1,16,-3
Cc1cccc(-c2nc(CSCC(=O)N3CCN(Cc4ccc5c(c4)OCO5)CC3)c(C)o2)c1,58*,13,0,0,6,-1
Clc1ccc(OCc2nn3c(-c4ccccc4)nnc3s2)c(Cl)c1,-11,-7,-2,-1,9,-1
c1coc(CNc2ncnc3nc[nH]c23)c1,2,-200,0,1,-11,-2
O=C(Nc1ccc(OC(F)(F)F)cc1)C1CCCN(S(=O)(=O)c2cccnc2)C1 (centres undefined),-5,-7,-1,1,-21,1
Cc1cccc(-n2c(SCC(=O)Nc3nonc3C)nnc2-c2ccoc2C)c1,11,14,-1,0,-1,34*
O=C(NCc1ccco1)Nc1ccc2nsnc2c1,-20,59*,-1,-1,14,-2
CCN(CC)S(=O)(=O)c1ccc(NCc2ccccc2)nc1,.,15,-1,0,3,-1
COCCn1c(C)cc(C(=O)CSc2nnc(-c3cccnc3)n2-c2ccccc2F)c1C,98*,-4,0,1,-5,0
O=C(O)C1CCCN1S(=O)(=O)c1ccc2ccccc2c1 (centres undefined),.,-3,.,0,-9,-1
Clc1ccccc1-c1nnc2sc(-c3ccncc3)nn12,-4,11,-1,0,12,-1
CCOC(=O)c1c(-c2ccc(C)o2)csc1NC(=O)CSc1nnc(C)s1,-36,56*,-1,2,17,2
O=C(NCc1cccnc1)c1cccc2c1C(=O)N(C1CCCCC1)C2,-8,5,0,0,12,1
Cc1onc(-c2ccccc2Cl)c1C(=O)Nc1ccc(-c2nnc3n2CCCCC3)cc1,9,9,0,-1,-1,-2
COc1ccc(-c2csc(N(CC3CCCO3)C(=O)c3cccs3)n2)cc1 (centres undefined),-4,15,-2,1,5,1
Cc1sc2ncn(CC(=O)OC(C)C(=O)NC(C)(C)C)c(=O)c2c1C (centres undefined),.,-5,.,0,-1,98*
CCOC(=O)c1[nH]c2ccc(OC)cc2c1NC(=O)CN1CCN(c2ccccn2)CC1,4,.,4,0,-4,29*
Oc1c(CN2CCc3ccccc3C2)cc(Cl)c2cccnc12,11,25,-3,0,18,30*
Nc1cccc2cnccc12,20,30,-2,0,33*,-2
CC1CCN(C(=O)CSc2nc3cccnc3n2C)CC1,-2,-12,-1,-1,6,89*
O=C(N1CCN(c2ccccn2)CC1)N1c2ccccc2Sc2ccccc21,8,48*,-1,0,37*,0
COc1ccccc1-c1nnc2sc(-c3cnccn3)nn12,-7,1,-1,0,-9,-2
Cn1c(=O)[nH]c(=O)c2c1nc(Br)n2CCCSc1nc2ccccc2o1,-23,14,-2,0,34*,3
NC(=O)c1oc2ccc(Cl)cc2c1N,10,1,-1,-1,-2,2
COc1cc(C)c(C(N)=O)c(OC)n1,2,-1,-1,-1,5,-5
COc1ccc(-c2nnc3sc(-c4cccs4)nn23)cc1OC,-29,-16,0,1,36*,1

# High-throughput results as filed in PubChem.
